KCNK9 inh: KCNK9 potassium channel inhibitors, primary screen, HEK293 cells, thallium flux; Potassium channel subfamily K member 9 (Homo sapiens), Q9NPC2; FluxOR thallium flux fluorescence; active compounds read low; B-score at 10 µM; 1.2% of 310,000 active; AID 488922, 2010;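 active = ratio B-score over 3 SD below the library mean, with starting fluorescence within 5 SD of its mean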;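 note: negative B-score means less thallium flux so channel inhibition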
Target sequence (Q9NPC2 whole entry, looked up): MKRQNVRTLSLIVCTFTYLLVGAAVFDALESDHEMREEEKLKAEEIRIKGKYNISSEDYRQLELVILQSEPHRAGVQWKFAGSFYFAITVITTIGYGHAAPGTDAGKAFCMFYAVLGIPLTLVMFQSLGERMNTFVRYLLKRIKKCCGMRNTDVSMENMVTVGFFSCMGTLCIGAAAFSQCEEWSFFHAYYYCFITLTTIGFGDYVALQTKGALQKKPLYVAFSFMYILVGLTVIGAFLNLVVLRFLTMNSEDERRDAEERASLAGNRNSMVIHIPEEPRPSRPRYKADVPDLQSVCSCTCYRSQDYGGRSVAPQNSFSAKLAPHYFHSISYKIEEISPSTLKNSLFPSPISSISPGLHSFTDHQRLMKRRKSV
KCNK3 block: human KCNK3 channel inhibitors, primary screen, CHO cells, FluxOR thallium flux, B-score; Potassium channel subfamily K member 3 (Homo sapiens), O14649; FluxOR fluorescence; active compounds read low; B-score at 10 µM; 0.84% of 340,000 active; AID 602410, 2012;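 active = B-score under library mean minus 4 SD, starting fluorescence ratio at most library mean plus 5 SD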;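 note: more negative B-score means stronger inhibition of thallium flux through KCNK3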
hERG protect: hERG rescue from dofetilide block, primary screen, cell-based, CHO-hERG, FluxOR thallium flux, dofetilide IC70. Voltage-gated inwardly rectifying potassium channel KCNH2 (Homo sapiens), Q12809. dofetilide IC70 present. activation (rescue from dofetilide block), less the hit threshold, % at 10 µM. 0.51% of 310,000 active. AID 1511, 2009;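 active = activation above the mean of controls blocked by dofetilide plus 5 SD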;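 note: thallium influx through hERG after potassium depolarization seen as dye fluorescence rise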
KCNQ1 inh: inhibitors of human KCNQ1 channel, primary screen, cell-based, thallium flux, high-throughput; Potassium voltage-gated channel subfamily KQT member 1 (Homo sapiens), P51787; CHO-K1 KCNQ1, FluxOR thallium flux fluorescence; active compounds read high; B-score at 10 µM; 1.3% of 310,000 active; AID 2642, 2010;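 active = compounds whose thallium flux B-score, printed positive for inhibition, exceeds three library SD while starting fluorescence stays within three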;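 note: channel opened by potassium depolarization with thallium stimulus after 20 min compound exposure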
Cl transport mod: KCC2 cotransporter modulators, thallium flux, primary screen, cell-based, HEK293 KCC2, FluoZin-2 fluorescence, MLSMR | AID 1456, 2008 | B-score of Tl+ flux slope (higher = more flux/activation; lower = inhibition) at 10 µM | Solute carrier family 12 member 5 (Homo sapiens), Q9H2X9 | 2.2% of 190,000 active | KCC2 cells, thallium flux FluoZin-2 fluorescence;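 active = thallium flux slope and its plate-corrected score both differing from the plate sample mean at a set confidence after two filtering rounds, in either direction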;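 note: slope of fluorescence scaled to starting intensity during 10 to 20 s after thallium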
KCNQ1 pot: potentiators or activators of KCNQ1 channel, primary screen, cell-based, thallium flux, high-throughput | 0.35% of 310,000 active | CHO-K1 KCNQ1, thallium flux FluxOR fluorescence; active compounds read high | B-score at 10 µM;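 active = fluorescence ratio B-score, a plate-corrected score, at least three library SD, with initial intensity B-score within 5 SD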
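Test system: CHO-K1 cells stably expressing KCNQ1 / Medium: assay buffer / Also added: depolarizing K+/Tl+ stimulus, K2SO4 and Tl2SO4 each 12.5 mM in 5x stock / Incubation: 90 min dye loading and 20 min compound exposure, both at room temperature / Signal: thallium influx via FluxOR fluorescence, kinetic imaging / Evaluation: B score of baseline-normalized fluorescence ratio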
KCNK9 block conf: KCNK9 potassium channel inhibitors, confirmation, HEK293 cells, thallium flux, duplicate. shares compounds with KCNK9 inh. FluxOR thallium flux fluorescence. 43% of 4,900 active. inhibition, % at 10 µM. AID 492992, 2010;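 active = thallium signal inhibited by more than 5 SD of the compound-free buffer control wells, on both duplicate plates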;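 note: 0% = assay buffer control wells without compound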
Kir21 sel: mouse Kir2.1 channel inhibition, confirmation, selectivity assay for KCNK9 modulator project, cell-based, HEK293, thallium flux; shares compounds with KCNK9 inh; Kir2.1 cells, FluxOR thallium flux fluorescence; inhibition, % at 10 µM; 4% of 4,900 active;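 active = thallium signal drop more than 5 SD beyond the mean of the no-compound control wells, seen in both duplicate plates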;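 note: signal is fluorescence rise after thallium addition divided by baseline fluorescence; plate controls were assay buffer only for no effect and full block by chlorpromazine control for full effect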
HEK293 Tl ctr: thallium flux in non-induced HEK293 cells, confirmation, counter-screen for KCNK9 inhibitor project, cell-based, second counter screen, non-induced KCNK9-HEK293 | shares compounds with KCNK9 inh | FluxOR thallium flux | inhibition, % at 10 µM | 40% of 4,900 active | AID 492997, 2010;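 active = thallium signal drop beyond 5 SD of the untreated control mean, on both duplicate plates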;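 note: plate controls were buffer only IC0 wells for no effect and SID17386958 at its maximal inhibitory level for full effect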
* = called active by the depositor; i = inactive; x = not tested or not shown. An excerpt weighted towards active compounds, which were near 4.1% of everything screened.

SMILES	KCNK9 inh	KCNK3 block	hERG protect	KCNQ1 inh	Cl transport mod	KCNQ1 pot	KCNK9 block conf	Kir21 sel	HEK293 Tl ctr
Cc1onc(-c2ccccc2Cl)c1C(=O)Nc1cccc2cccnc12	-13*	i	-10	6*	-2.1	i	47%*	i	45%*
CCCCN(C)C(=O)CSc1nc(NCc2ccc(OC)cc2)c2ccccc2n1	i	i	-12	i	0.18	i	i	i	i
CC(C)(C)NC(=O)C(c1cccs1)N(Cc1ccco1)C(=O)c1csnn1 (stereo not drawn)	i	i	-8	i	x	i	x	x	x
CC(C)OC(=O)C(C#N)c1nc2ccccc2nc1N1CCCC1 (stereo not drawn)	i	i	-5	i	-0.81	i	x	x	x
c1csc(-c2noc(COc3ccc4c(c3)CCCC4)n2)c1	i	i	-16	i	0.87	i	i	i	i
COc1cccc(NC(=O)C(Sc2nnc(Nc3ccccc3C)s2)c2ccccc2)c1 (stereo not drawn)	-9.1*	i	-7	i	-0.12	i	i	i	38%*
C(=N\NCc1ccccc1)/c1ccc2ncccc2c1	i	i	-7	i	-1.3	i	x	x	x
Cc1ccc(C(=O)NCCSc2ccc(Cl)cc2)cc1[N+](=O)[O-]	i	i	-23	i	-1.3	i	i	i	i
N#C/C(N=Nc1ccccc1O)=N\Nc1ccccc1O	-8.7*	i	-37	6*	x	i	30%*	30%*	i
CC(C)CNC(=S)N1CCC(Cc2ccccc2)CC1	i	i	-14	i	x	i	x	x	x
C=CCn1c(SC(C)C(=O)NCc2ccc3c(c2)OCO3)nnc1C1CCCCC1 (stereo not drawn)	i	i	-1	i	-0.69	i	x	x	x
CCN(CC)C(=O)Oc1ccc2c(c1)O/C(=C\c1ccco1)C2=O	i	i	-12	i	x	i	x	x	x
COc1ccc(C)cc1N(C(=O)c1ccccc1F)c1nc2ccccc2s1	-9.7*	i	-13	i	-0.1	i	46%*	i	36%*
O=C(Nc1cccc(Cl)c1)C1=Cc2cc(Cl)ccc2OC1	i	i	-10	i	0.18	i	x	x	x
CC(SC1=NCCS1)C(=O)Nc1nnc(-c2ccc(Br)cc2)s1 (stereo not drawn)	-18*	i	-6	i	x	i	i	i	22%*
O=C(NCc1ccco1)c1ccc([N+](=O)[O-])o1	i	i	1	i	-0.83	i	x	x	x
O=C(/C=C/c1cccs1)NC(=S)Nc1ccc(S(=O)(=O)Nc2ccccc2C(F)(F)F)cc1	i	i	-10	i	-0.57	i	i	i	i
CC(C)CN(C(=O)CCNC(=O)c1ccccc1Cl)C1CCS(=O)(=O)C1 (stereo not drawn)	x	i	x	x	x	x	x	x	x
O=C(Nc1ccc(Br)cc1)C1CC(O)CN1C(=O)OCc1ccccc1 (stereo not drawn)	i	i	-4	i	x	i	x	x	x
CC(C)(C)c1cc(OC(=O)C2CCCC2)ccc1O	-8.2*	i	-13	i	x	i	58%*	i	i
O=C(CSc1cn(CC(=O)N2CCCCC2)c2ccccc12)NCC1CCCO1 (stereo not drawn)	i	i	-11	i	0.59	i	x	x	x
Cc1nn(-c2ccccc2)c(Cl)c1/C=N/NC(=O)c1ccco1	-8.7*	i	-4	i	-0.25	i	50%*	i	28%*
CCn1cc(/C=N\NC(=O)c2ccc3c(c2)c(C)c(C)n3Cc2ccccc2)c(C)n1	-19*	i	-3	i	1.1	i	68%*	i	27%*
Cc1ccc(OCc2cc(C(=O)N3CCC(c4ccccc4Cl)C3)no2)cc1C (stereo not drawn)	i	i	-5	i	x	i	i	i	i
CCc1nccn1C(=O)c1cnn2c(C(F)F)cc(-c3ccc(C)cc3)nc12	i	i	-5	i	-0.44	i	x	x	x
SMILES	KCNK9 inh	KCNK3 block	hERG protect	KCNQ1 inh	Cl transport mod	KCNQ1 pot	KCNK9 block conf	Kir21 sel	HEK293 Tl ctr
Cc1cccc(N2CCN(C(=O)Cc3ccc(Br)cc3)CC2)c1C	i	i	-17	i	-0.64	i	i	i	26%*
COCc1ccc(C(=O)N2CCCC(C(=O)c3ccc(SC)cc3)C2)o1 (stereo not drawn)	i	i	-11	i	x	i	i	i	i
CCn1c(=O)c(C(=O)NNC(=O)Cc2ccccc2)c(O)c2ccccc21	i	i	-4	i	x	i	x	x	x
CCCn1nnnc1SCC(=O)N1C(C)CCCC1C (stereo not drawn)	i	i	-6	i	x	i	x	x	x
CC(C)(C)C(=O)NCc1ccc(C(=O)CSc2nnc(C3CC3)n2C2CC2)s1	x	i	x	x	x	x	x	x	x
Cc1n[nH]c(C)c1CCN(C)Cc1cn(C)nc1-c1ccc2c(c1)OCCO2	i	i	-13	i	0.76	i	x	x	x
CC(C)(C)OC(=O)NCCCCCc1nnc(SCc2ccccc2F)o1	i	i	-7	i	-1.4	i	i	i	i
CC(=O)N1CCc2cc(S(=O)(=O)NCc3ccc(C)cc3)ccc21	i	i	-9	i	x	i	x	x	x
COc1cc(S(=O)(=O)NCCCn2ccnc2)ccc1Cl	i	i	-10	i	x	i	x	x	x

Screening results from PubChem.
